Screening results from PubChem.
This is a sample that favours compounds with a hit; in the whole collection about 2% have one here.
DENV2 CPE – inhibitors of DENV2 cytopathic effect; DENV2-infected cells, cytopathic effect rescue, plate reader; CPE inhibition, % at 9.99 µM; 350,000 tested, 1.7% active; AID 651640; in the data active means CPE inhibition above about 20%, passing the limit was not always enough; inconclusive means no clear call, values can overlap the other calls; tested in BHK-21 cells
FN deposition inh – fibronectin deposition inhibition; AH1F fibroblasts, Alexa488-fibronectin deposition fluorescence, overnight; inhibition, % at 12.6 µM; 350,000 tested, 0.086% active;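 active means mean inhibition across replicates of 30% or more, regardless of how many single replicates reach that level; inconclusive means mean under 30% yet at least half of replicates reach 30%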
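Material – AH1F fibroblast monolayer, labelled fibronectin deposition · Reagent – labelled fibronectin 24 nM · Timing – 1 h adhesion, overnight exposure · Measured by – fluorescence at 485 nm excitation, 525 nm emission · Read-out – inhibition of fibronectin deposition signal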
CaV13 ICDI inh – Disruptors of the CACNA1D IQ motif to Ca2+-dependent inactivation inhibitor domain association, primary screening, Förster resonance energy transfer in intact living …. HEK cells, CFP/YFP FRET ICDI-IQ, plate reader, 10 min; percent FRET-ratio fall versus neutral wells. inhibition, % at 12.3 µM. 340,000 tested, 0.098% active;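 active means mean replicate inhibition of at least 30% and at least 1% of replicates passing that level; inconclusive means only one of the two criteria is met; inactive means neither criterion is met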
Casp6 inh – blocks human caspase-6 cleavage activity; P55212; AID 686996; inhibition, % at 12.5 µM; 350,000 tested, 0.53% active; purified caspase-6, Z-VEID-R110 cleavage fluorescence;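 active means mean inhibition across replicates at least about 35%, with every replicate also reaching that limit, limit read from the data; inconclusive means only one of the two criteria met; inactive means neither criterion met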
Target sequence (P55212 24-179 limits assumed): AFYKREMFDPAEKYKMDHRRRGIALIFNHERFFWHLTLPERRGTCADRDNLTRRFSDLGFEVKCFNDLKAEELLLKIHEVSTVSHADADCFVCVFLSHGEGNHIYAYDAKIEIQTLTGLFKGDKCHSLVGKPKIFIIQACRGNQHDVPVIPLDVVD
Target sequence (P55212 194-293 limits assumed): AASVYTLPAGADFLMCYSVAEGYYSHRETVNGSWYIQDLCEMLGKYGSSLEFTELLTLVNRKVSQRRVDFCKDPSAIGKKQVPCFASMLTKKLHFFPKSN
Xi reactivation – reactivates the inactive X chromosome in mouse fibroblasts | XiGFP mouse fibroblasts, % GFP-positive cells imaging, 3 d; cells co-treated with 5-aza-dC sensitizer; scaled so ellipticine positive control = 100% | activation, % at 7.58 µM | 360,000 tested, 0.055% active;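 active means mean normalized replicate activation at least 10% and every replicate at or above 10%; inconclusive means only one of the two criteria met; inactive means mean below 10% and not all replicates reach 10%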
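Material: SV40-immortalized XiGFP fibroblast cells, line 68-5-11 | Buffer or medium: DMEM containing 5-aza-dC | Dosing: One concentration, pinned | Times: 3 d treatment, 15 min room-temperature fixation | Controls: Ellipticine 6 µM positive control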
Numbers stand for hits; – = inactive; ? = inconclusive; · = not tested or not shown; + = active, no number; ! = not confirmed by another sample.

SMILES | DENV2 CPE | FN deposition inh | CaV13 ICDI inh | Casp6 inh | Xi reactivation
COc1cc(CN(C)Cc2cccc3ccccc23)cc([N+](=O)[O-])c1O | 42.5 | – | – | – | –
N#Cc1ccccc1OCC(=O)NC1CCCCCC1 | – | – | – | – | –
Cc1cc(/C=C\c2nc(O)c([N+](=O)[O-])c(=O)[nH]2)c(C)n1-c1ccccc1 | ? | – | – | 61.1 | –
O=C(NCC[C@@H]1CC[C@@H](NC(=O)c2cccnc2)[C@H](CO)O1)Nc1ccc(F)cc1 | – | · | · | – | –
CC(C)C#Cc1ccc2c(c1)O[C@@H](CN(C)C(=O)c1cccc(F)c1)[C@H](C)CN([C@@H](C)CO)S2(=O)=O | – | · | · | – | –
C[C@@H]1CN([C@@H](C)CO)C(=O)c2cc(C3=CCCCC3)cnc2O[C@H]1CN(C)C(=O)Nc1cccc(F)c1 | 30! | – | – | – | –
COc1ccc(CN(C)C[C@@H]2Oc3ccc(NS(=O)(=O)c4ccc(OC)cc4)cc3CC(=O)N([C@@H](C)CO)C[C@@H]2C)cc1 | – | · | · | · | –
O=C(c1cccnc1)N1CCCCN2[C@H](CO)[C@@H](c3ccc(C#Cc4cccnc4)cc3)[C@H]2C1 | 25.1 | · | · | · | –
CCNC(=O)C[C@@H]1CC[C@H]2[C@@H](COc3ccc(NC(=O)Cc4ccccc4)cc3C(=O)N2C)O1 | ? | – | · | – | –
O=C(NC1CCCC1)N1CCCCN2[C@H](CO)[C@@H](c3ccc(-c4cncnc4)cc3)[C@@H]2C1 | 33.9 | · | · | – | –
Cc1ccc(S(=O)(=O)N2CCC3(CC2)OCCN3S(=O)(=O)c2cccs2)cc1 | – | – | – | – | –
O=C(CN1CCN(C(c2ccccc2)c2ccccc2)CC1)N1CCOCC1 | 23 | · | – | – | ·
CCC(=O)c1ccc(OCC(=O)OCC(=O)N2CCc3ccccc32)cc1 | – | – | – | – | –
CCCC(=O)Nc1ccc2c(c1)OC[C@@H](C)N(Cc1ccccc1F)C[C@H](C)[C@H](OC)CN(C)C2=O | – | – | · | – | –
COc1ccc(CN(C)C[C@@H]2Oc3c(NC(=O)Nc4ccccc4)cccc3C(=O)N([C@H](C)CO)C[C@H]2C)cc1 | 29.5 | · | · | – | –
C[C@H](CO)N1C[C@H](C)[C@@H](CN(C)C(=O)Cc2ccccc2)OCCCC[C@H](C)Oc2ccc(NS(=O)(=O)c3ccc(F)cc3)cc2C1=O | 126 | · | · | · | –
C[C@H](CO)N1C[C@H](C)[C@H](CN(C)Cc2ccc3c(c2)OCO3)Oc2ccc(NC(=O)Nc3ccc(C(F)(F)F)cc3)cc2CC1=O | 53.7 | · | · | – | –
O=C(C[C@@H]1C[C@@H]2c3cc(NS(=O)(=O)c4ccc(F)cc4)ccc3O[C@@H]2[C@@H](CO)O1)NCCc1ccccc1 | – | · | · | – | –
CC(=O)Nc1ccc(NC(=O)CSc2nnc(-c3cccs3)n2N)cc1 | 59.6 | · | – | – | –
C[C@@H](CC#N)CN1CC[C@H](C(C)(C)C)CCC1=O | – | – | 34 | – | –
NC(=O)/C(=C\c1ccco1)NC(=O)c1ccco1 | ? | – | – | – | –
Cc1noc(C)c1S(=O)(=O)Nc1ccc2c(c1)C(=O)N([C@H](C)CO)C[C@H](C)[C@H](CN(C)S(=O)(=O)c1cccs1)OCCCC[C@@H](C)O2 | – | – | · | · | –
O=C(NCC1CCCCC1)[C@@H]1[C@@H](CO)[C@@H]2Cn3c(ccc(-c4cncnc4)c3=O)[C@H]1N2 | – | · | · | – | –
COCC#Cc1ccc([C@@H]2[C@H]3CN(S(=O)(=O)c4ccccc4F)CCCCN3[C@H]2CO)cc1 | 32.7 | · | · | – | –
O=C(C[C@H]1CC[C@@H](NC(=O)c2ccc(F)cc2)[C@@H](CO)O1)NCCc1ccncc1 | – | · | · | – | –
SMILES | DENV2 CPE | FN deposition inh | CaV13 ICDI inh | Casp6 inh | Xi reactivation
O=C(Cc1ccncc1)NCC[C@@H]1CC[C@H](NC(=O)Nc2cccc(F)c2)[C@@H](CO)O1 | – | – | · | – | –
CCC(=O)N1CC[C@H]2[C@H](CO)Nc3ccc(C#Cc4ccc(OC)cc4)cc3[C@H]21 | 56 | – | · | – | –
O=C(NCc1ccccc1)C1=C[C@@H](C2CC2)C[C@@H](OCc2ccc(CO)cc2)O1 | 26! | – | – | – | –
C[C@@H]1CCCCO[C@H](CN(C)C(=O)Nc2ccc(C(F)(F)F)cc2)[C@@H](C)CN([C@@H](C)CO)C(=O)c2cc(NC(=O)Nc3ccccc3)ccc2O1 | – | – | · | – | –
CCC(=O)N(C)C[C@H]1Oc2cc(-c3ccc(OC)cc3)ccc2S(=O)(=O)N([C@H](C)CO)C[C@H]1C | – | – | · | – | –
Cc1nc2scc(C)n2c(=O)c1S(=O)(=O)Nc1ccc(N2CCN(C(=O)C(C)C)CC2)cc1 | 51 | – | – | – | –
CCNC(=O)C[C@H]1CC[C@@H]2[C@H](COc3ccc(NC(=O)c4cscn4)cc3C(=O)N2C)O1 | – | – | · | – | –
CCCC(=O)N1CC2(CN(Cc3nccs3)C2)c2c([nH]c3cc(OC)ccc23)[C@@H]1CO | ? | – | · | – | –
CNC[C@H]1OCCCC[C@H](C)Oc2ccc(NS(=O)(=O)c3c(C)noc3C)cc2C(=O)N([C@@H](C)CO)C[C@@H]1C | – | · | · | · | –
O=C1C(Nc2ccc(O)cc2)=C/C(=N/S(=O)(=O)c2cccs2)c2ccccc21 | – | – | – | 99 | –
CO[C@H]1CN(C)C(=O)c2cc(NS(=O)(=O)c3ccccc3F)ccc2OC[C@H](C)NC[C@H]1C | – | – | · | – | –
CCNC(=O)C[C@@H]1CC[C@@H]2[C@H](COc3ccc(NC(=O)c4cscn4)cc3C(=O)N2C)O1 | 24 | – | · | – | –
Cc1ccc(NC(=O)c2nc[nH]c2C(=O)N[C@@H](C)C(=O)OC(C)(C)C)cc1 | 98 | – | – | – | –
COc1cccc(-c2ccc([C@H]3[C@H]4CNCC(=O)N4[C@H]3CO)cc2)c1 | 22.1 | – | · | – | –
Cc1cccc(NC(=O)CNC(=O)CCc2nc3sc4c(c3c(=O)[nH]2)CCCC4)c1C | – | – | – | 41 | –
OCC[C@@H]1C[C@H](O)[C@@H](O)[C@@]2(CCc3ccccc3CO2)O1 | – | – | – | · | –
NC[C@H](Cc1ccccc1)NCCCCC1CCCCC1 | 35.5 | – | – | · | –
CCOc1ccc2nc(NCCCNS(=O)(=O)c3ccc(F)cc3)c(C#N)cc2c1 | – | · | 33.0 | – | ·
COc1ccc(O)c(C(c2c(C)[nH][nH]c2=O)c2c(C)[nH][nH]c2=O)c1 | – | – | – | 72 | –
O=C(NC1CC1)C1=C[C@@H](C2CCCCC2)C[C@@H](OCCCCO)O1 | 39! | – | – | – | –
